Test results as given in article PMC3856871 (MedChemComm, 2012).
Entries after “also recorded” stand apart in the source; their conditions may differ.

Columns and labels:
[1] = system: acetyl-α-tubulin; assay: Western blot on MCF-7 cells, acetylation status of α-tubulin; type: cell-based; conditions: 24 h; for acetyl-α-tubulin accumulation: 50 μM, comparison of SIRT inhibitors (Fig. 3)
In short: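 MCF-7 cells exposed 24 h to test compound at increasing concentrations […]. Acetylation of α-tubulin (SIRT2 biomarker) and of histone H3-K9 (SIRT1 biomarker) monitored in parallel.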

[2] = system: p53 acetylation at lysine 382; assay: Western blot on MCF-7 cells, p53 acetylation at lysine 382; type: cell-based; conditions: 24 h, 50 μM (Fig. 3)
[3] = system: MCF-7 breast carcinoma cell line; type: cell-based; conditions: MCF-7 cells, 50 μM, 24 h
[4] = system: MCF-7 cells; assay: proliferative analysis / cell viability assay on MCF-7 cells; type: cell-based; conditions: 30 μM, 0-72 h
[5] = target: T1, SIRT2 (Homo sapiens, UniProt Q8IXJ6); assay: in vitro enzymatic fluorimetric assay, SIRT2 inhibitory activity; type: biochemical; conditions: for selectivity for SIRT2 over SIRT1: in vitro
T1 sequence (Q8IXJ6 1-389): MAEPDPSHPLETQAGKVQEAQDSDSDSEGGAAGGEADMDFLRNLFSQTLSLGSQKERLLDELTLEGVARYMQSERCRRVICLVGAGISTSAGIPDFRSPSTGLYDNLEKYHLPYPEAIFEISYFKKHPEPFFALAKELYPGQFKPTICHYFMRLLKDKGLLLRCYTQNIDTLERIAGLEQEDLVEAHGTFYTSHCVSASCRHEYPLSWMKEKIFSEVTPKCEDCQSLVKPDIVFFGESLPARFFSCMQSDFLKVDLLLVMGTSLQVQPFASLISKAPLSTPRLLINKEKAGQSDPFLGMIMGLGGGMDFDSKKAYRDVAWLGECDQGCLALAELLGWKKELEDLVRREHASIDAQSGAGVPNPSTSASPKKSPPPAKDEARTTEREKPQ

[6] = system: H3-K9 acetylation; assay: Western blot on MCF-7 cells, acetylation status of H3-K9; type: cell-based; conditions: 24 h, concentrations up to 50 μM
[7] = system: pRb phosphorylation at Ser807/Ser811; assay: Western blot on MCF-7 cells, pRb phosphorylation; type: cell-based; conditions: 24 h, 50 μM

## O=C(Nc1cccc(Br)c1)c1cccc(S(=O)(=O)N2CCCCCC2)c1 [AK-7]
[1]
  acetyl-α-tubulin accumulation: no significant effect
[2]
  p53 acetylation at lysine 382: moderately induce p53 acetylation at lysine 382
[3]
  cell cycle phase in which cells accumulate: increase in cells primarily in G2/M phase

## CC(C(=O)Nc1cccc(/N=C/c2c(O)ccc3ccccc23)c1)c1ccccc1 (stereo not drawn) [Salermide]
[1]
  acetyl-α-tubulin accumulation: slight increase in acetyl-α-tubulin
[2]
  p53 acetylation at lysine 382: moderately induce p53 acetylation at lysine 382
[4]
  antiproliferative effect: abolished cell proliferation completely
[3]
  cell cycle phase in which cells accumulate: increase in cells primarily in G2/M phase

## CN1c2ccc(C(N)=O)cc2CCc2cc([N+](=O)[O-])ccc21 [Compound 29]
[5]; N-methyl derivative vs 8
  loss of SIRT2 potency relative to compound 8: 4 fold

## CC(NC(=O)c1ccccc1/N=C/c1c(O)ccc2ccccc12)c1ccccc1 (stereo not drawn) [Sirtinol]
[1]
  acetyl-α-tubulin accumulation: no significant effect
[2]
  p53 acetylation at lysine 382: moderately induce p53 acetylation at lysine 382
[3]
  cell cycle phase in which cells accumulate: accumulate predominantly in G1

## CC(C)(C)NS(=O)(=O)c1ccc2c(c1)Nc1ccccc1CC2 [Compound 20]
[5]
  selectivity for SIRT2 over SIRT1: more than 30 fold

## NC(=O)C1CCCc2c1[nH]c1ccc(Cl)cc21 (stereo not drawn) [EX-527]
[4]
  reduction of cell proliferation relative to DMSO vehicle control: approximately 50%
[3]
  cell cycle phase in which cells accumulate: accumulate predominantly in G1

## NC(=O)c1ccc2c(c1)CCc1cc([N+](=O)[O-])ccc1N2 [Compound 8]
[5]
  selectivity for SIRT2 over SIRT1: more than 30 fold
[1]
  acetyl-α-tubulin accumulation: substantial accumulation of acetyl-α-tubulin
[1]; concentrations up to 50 μM
  acetylation of α-tubulin: induce hyperacetylation of α-tubulin
[6]
  acetylation levels of H3-K9: without increasing the acetylation levels of H3-K9
[7]
  pRb phosphorylation at Ser807/Ser811: impede pRb phosphorylation at Ser807/Ser811
[4]
  antiproliferative effect: antiproliferative activity; also recorded: abolished cell proliferation completely
[3]
  cell cycle phase in which cells accumulate: high number of cells to accumulate at G2/M phase
